Assays:
MC9 [1] = test: Inhibition of IgE-specific antigen-induced PGF2-alpha release in mouse MC9 cells at 0.037 uM
[2] = target: T1, Cytosolic phospholipase A2 (Homo sapiens, UniProt P47712); test: Inhibition of human cytosolic PLA2alpha by GLU micelle assay
T1 sequence (P47712 whole entry): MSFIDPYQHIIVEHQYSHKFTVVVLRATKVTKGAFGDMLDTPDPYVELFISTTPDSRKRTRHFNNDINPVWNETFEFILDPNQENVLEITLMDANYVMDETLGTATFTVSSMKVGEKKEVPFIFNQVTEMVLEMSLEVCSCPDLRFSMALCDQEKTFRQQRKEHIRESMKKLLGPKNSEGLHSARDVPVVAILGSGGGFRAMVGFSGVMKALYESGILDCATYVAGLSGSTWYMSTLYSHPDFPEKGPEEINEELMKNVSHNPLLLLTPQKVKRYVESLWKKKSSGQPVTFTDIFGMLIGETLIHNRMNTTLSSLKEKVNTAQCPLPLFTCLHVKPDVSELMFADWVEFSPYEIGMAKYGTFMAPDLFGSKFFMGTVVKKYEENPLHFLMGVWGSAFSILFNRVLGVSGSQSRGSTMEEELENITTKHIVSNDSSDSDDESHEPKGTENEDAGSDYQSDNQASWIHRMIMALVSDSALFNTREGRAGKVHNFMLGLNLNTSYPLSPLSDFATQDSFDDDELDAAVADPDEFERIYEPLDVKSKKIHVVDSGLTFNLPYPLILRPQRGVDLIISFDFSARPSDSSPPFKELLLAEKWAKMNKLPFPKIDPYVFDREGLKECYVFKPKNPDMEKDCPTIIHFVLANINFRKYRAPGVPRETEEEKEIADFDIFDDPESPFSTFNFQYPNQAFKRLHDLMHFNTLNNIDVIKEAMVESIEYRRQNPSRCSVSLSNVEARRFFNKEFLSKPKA
Outline: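 Purified human cPLA2α with the substrate 7-hydroxycoumarinyl-γ-linolenate (GLU), presented in micelles containing a high concentration of detergent and lipid. IC50 is taken from at least two runs, each run the mean of duplicate assays.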

MC9 [3] = test: Inhibition of IgE-specific antigen-induced LBT4 release in mouse MC9 cells at 0.037 uM
MC9 [4] = test: Inhibition of arachidonic acid-induced PGF2-alpha release in mouse MC9 cells at 1.0 uM
Blood = test: Inhibition of A23187-induced TBX2 release in Sprague-Dawley rat whole blood; type: functional, tissue-based
Outline: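 Rat whole blood is stimulated with calcium ionophore A23187, and thromboxane B2 is the read-out (cPLA2α- and COX-1-dependent). IC50 is taken from at least two runs, each run the mean of triplicate assays.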

Rattus norvegicus [5] = test: Antiinflammatory activity against carrageenan-induced paw edema in Sprague-Dawley rat at 15 mg/kg, iv; type: functional
Outline: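 Rat carrageenan paw edema after iv dosing in 50/50 PEG/DMSO, with paw swelling assessed 3 h after dosing. Groups of 10 animals; naproxen was used to define maximal % inhibition.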

MC9 [6] = test: Inhibition of IgE-specific antigen-induced PGF2alpha release in mouse MC9 cells at 0.11 uM
Rattus norvegicus [7] = test: Plasma concentration in carrageenan-induced paw edema Sprague-Dawley rat model at 15 mg/kg, iv; type: ADME, organism-based; set-up: dose 15 mg/kg, route intravenous; settings: in vivo
Outline: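 Plasma concentration is measured in end-bleed samples taken 3 h after iv dosing in 50/50 PEG/DMSO in the carrageenan paw edema model. Values are means from five animals.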

MC9 [8] = test: Inhibition of IgE-specific antigen-induced LBT4 release in mouse MC9 cells at 0.11 uM
MC9 [9] = test: Inhibition of IgE-specific antigen-induced LBT4 release in mouse MC9 cells at 0.5 uM
MC9 [10] = test: Inhibition of arachidonic acid-induced PGF2-alpha release in mouse MC9 cells at 0.5 uM
MC9 [11] = test: Inhibition of IgE-specific antigen-induced PGF2alpha release in mouse MC9 cells at 0.5 uM

Compound | IC50 [2] [nM] | IC50 (Blood) [nM] | other results
O=C(O)c1ccc(CCCc2c(CCNS(=O)(=O)CCN3CCOCC3)n(C(c3ccccc3)c3ccccc3)c3ccc(Cl)cc23)cc1 | 200 | 140 | inhibition in vivo at 15 mg/kg (Rattus norvegicus [5]): 23.5%; inhibition at 0.11 µM (MC9 [6]): 71%; concentration (Rattus norvegicus [7]): 163 nM; inhibition at 0.11 µM (MC9 [8]): 69%; inhibition at 1 µM (MC9 [4]): 9%
Cc1cc(C)n(CCS(=O)(=O)NCCc2c(CCOc3ccc(C(=O)O)cc3)c3cc(Cl)ccc3n2C(c2ccccc2)c2ccccc2)n1 | 450 | 160 | inhibition at 0.11 µM (MC9 [6]): 83%; inhibition at 0.11 µM (MC9 [8]): 89%; inhibition at 1 µM (MC9 [4]): 5%
O=C(O)c1ccc(OCCc2c(CCNS(=O)(=O)CCN3CCCCC3)n(C(c3ccccc3)c3ccccc3)c3ccc(Cl)cc23)cc1 | 360 | 140 | –
CC1CCN(CCS(=O)(=O)NCCc2c(CCOc3ccc(C(=O)O)cc3)c3cc(Cl)ccc3n2C(c2ccccc2)c2ccccc2)CC1 | 220 | 200 | –
O=C(O)c1ccc(OCCc2c(CCNS(=O)(=O)CSc3c(Cl)cccc3Cl)n(C(c3ccccc3)c3ccccc3)c3ccc(Cl)cc23)cc1 | 600 | 160 | –
CC1CCCN(CCS(=O)(=O)NCCc2c(CCOc3ccc(C(=O)O)cc3)c3cc(Cl)ccc3n2C(c2ccccc2)c2ccccc2)C1 (stereo not given) | 350 | 200 | –
O=C(O)c1ccc(OCCc2c(CCNS(=O)(=O)CCN3CCC(O)C3)n(C(c3ccccc3)c3ccccc3)c3ccc(Cl)cc23)cc1 (stereo not given) | 700 | 310 | –
CCN(CC)Cc1ccccc1CS(=O)(=O)NCCc1c(CCCc2ccc(C(=O)O)cc2)c2cc(Cl)ccc2n1C(c1ccccc1)c1ccccc1 | 30 | 37 | –
Cc1cc(C)n(CCS(=O)(=O)NCCc2c(CCCc3ccc(C(=O)O)cc3)c3cc(Cl)ccc3n2C(c2ccccc2)c2ccccc2)n1 | 300 | 110 | –
CC(=O)N1C(C)CN(CCS(=O)(=O)NCCc2c(CCOc3ccc(C(=O)O)cc3)c3cc(Cl)ccc3n2C(c2ccccc2)c2ccccc2)CC1C (stereo not given) | 270 | 1200 | –
Cc1ccn(CCS(=O)(=O)NCCc2c(CCOc3ccc(C(=O)O)cc3)c3cc(Cl)ccc3n2C(c2ccccc2)c2ccccc2)n1 | 510 | 200 | –
C[C@@H]1COC[C@H](C)N1CCS(=O)(=O)NCCc1c(CCOc2ccc(C(=O)O)cc2)c2cc(Cl)ccc2n1C(c1ccccc1)c1ccccc1 | 450 | 340 | –
O=C(O)c1ccc(OCCc2c(CCNS(=O)(=O)CCn3ccnn3)n(C(c3ccccc3)c3ccccc3)c3ccc(Cl)cc23)cc1 | 500 | 200 | –
Cc1ccccc1SCS(=O)(=O)NCCc1c(CCOc2ccc(C(=O)O)cc2)c2cc(Cl)ccc2n1C(c1ccccc1)c1ccccc1 | 150 | 80 | –
Cc1cccc(C)c1SCS(=O)(=O)NCCc1c(CCOc2ccc(C(=O)O)cc2)c2cc(Cl)ccc2n1C(c1ccccc1)c1ccccc1 | 330 | 300 | –
Cc1ccccc1CS(=O)(=O)NCCc1c(CCCc2ccc(C(=O)O)cc2)c2cc(Cl)ccc2n1C(c1ccccc1)c1ccccc1 | 26 | 25 | –
CS(=O)(=O)CS(=O)(=O)NCCc1c(CCOc2ccc(C(=O)O)cc2)c2cc(Cl)ccc2n1C(c1ccccc1)c1ccccc1 | 150 | 480 | inhibition at 0.5 µM (MC9 [9]): 100%; inhibition at 0.5 µM (MC9 [10]): -47%; inhibition at 0.5 µM (MC9 [11]): 100%
O=C(O)c1ccc(OCCc2c(CCNS(=O)(=O)C[S+]([O-])c3ccc(Cl)c(Cl)c3)n(C(c3ccccc3)c3ccccc3)c3ccc(Cl)cc23)cc1 (stereo not given) | 180 | 560 | inhibition at 0.11 µM (MC9 [6]): 45%; inhibition at 0.11 µM (MC9 [8]): 55%; inhibition at 1 µM (MC9 [4]): 1.4%

The next lines start with results.

IC50 [2] [nM] | IC50 (Blood) [nM] | Compound | other results
120 | 57 | CC1CCCCN1CCS(=O)(=O)NCCc1c(CCOc2ccc(C(=O)O)cc2)c2cc(Cl)ccc2n1C(c1ccccc1)c1ccccc1 (stereo not given) | inhibition at 0.037 µM (MC9 [1]): 45%; inhibition at 0.037 µM (MC9 [3]): 62%; inhibition at 1 µM (MC9 [4]): 14%
240 | 140 | O=C(O)c1ccc(OCCc2c(CCNS(=O)(=O)CSc3ccc(Cl)c(Cl)c3)n(C(c3ccccc3)c3ccccc3)c3ccc(Cl)cc23)cc1 | inhibition at 0.037 µM (MC9 [1]): 48%; inhibition at 0.037 µM (MC9 [3]): 64%; inhibition at 1 µM (MC9 [4]): 33%
300 | 80 | O=C(O)c1ccc(OCCc2c(CCNS(=O)(=O)CSc3ccc(Cl)cc3Cl)n(C(c3ccccc3)c3ccccc3)c3ccc(Cl)cc23)cc1 | –
150 | 90 | O=C(O)c1ccc(OCCc2c(CCNS(=O)(=O)CSc3ccccc3Cl)n(C(c3ccccc3)c3ccccc3)c3ccc(Cl)cc23)cc1 | –
100 | 200 | COc1ccccc1S(=O)(=O)NCCc1c(CCCc2ccc(C(=O)O)cc2)c2cc(Cl)ccc2n1C(c1ccccc1)c1ccccc1 | –
350 | 330 | O=C(O)c1ccc(OCCc2c(CCNS(=O)(=O)CCN3CCCC3)n(C(c3ccccc3)c3ccccc3)c3ccc(Cl)cc23)cc1 | –
6 | 34 | CC(=O)N1CCN(Cc2ccccc2CS(=O)(=O)NCCc2c(CCCc3ccc(C(=O)O)cc3)c3cc(Cl)ccc3n2C(c2ccccc2)c2ccccc2)CC1 | –
290 | 210 | O=C(O)c1ccc(OCCc2c(CCNS(=O)(=O)CCN3CCN(c4ccccn4)CC3)n(C(c3ccccc3)c3ccccc3)c3ccc(Cl)cc23)cc1 | –
250 | 400 | O=C(O)c1ccc(OCCc2c(CCNS(=O)(=O)CCN3CC4CC3CO4)n(C(c3ccccc3)c3ccccc3)c3ccc(Cl)cc23)cc1 (stereo not given) | –
270 | 150 | CN(C)CC1CCCCN1CCS(=O)(=O)NCCc1c(CCOc2ccc(C(=O)O)cc2)c2cc(Cl)ccc2n1C(c1ccccc1)c1ccccc1 (stereo not given) | inhibition at 0.11 µM (MC9 [6]): 56%; inhibition at 0.11 µM (MC9 [8]): 62%; inhibition at 1 µM (MC9 [4]): 13%
20 | 80 | CN1CCN(Cc2ccccc2CS(=O)(=O)NCCc2c(CCCc3ccc(C(=O)O)cc3)c3cc(Cl)ccc3n2C(c2ccccc2)c2ccccc2)CC1 | –
200 | 50 | O=Cc1ccccc1CS(=O)(=O)NCCc1c(CCCc2ccc(C(=O)O)cc2)c2cc(Cl)ccc2n1C(c1ccccc1)c1ccccc1 | –
500 | 630 | O=C(O)c1ccc(OCCc2c(CCNS(=O)(=O)CCc3ccccc3)n(C(c3ccccc3)c3ccccc3)c3ccc(Cl)cc23)cc1 | –
– | 180 | O=C(O)c1ccc(OCCc2c(CCNS(=O)(=O)CCN3CCSCC3)n(C(c3ccccc3)c3ccccc3)c3ccc(Cl)cc23)cc1 | inhibition in vivo at 15 mg/kg (Rattus norvegicus [5]): 27.9%; inhibition at 0.11 µM (MC9 [6]): 66%; concentration (Rattus norvegicus [7]): 270 nM; inhibition at 0.11 µM (MC9 [8]): 76%; inhibition at 1 µM (MC9 [4]): 6%
140 | 30 | O=C(O)c1ccc(OCCc2c(CCNS(=O)(=O)CSc3ccc(F)cc3F)n(C(c3ccccc3)c3ccccc3)c3ccc(Cl)cc23)cc1 | inhibition at 0.037 µM (MC9 [1]): 77%; inhibition at 0.037 µM (MC9 [3]): 94%; inhibition at 1 µM (MC9 [4]): 47%
130 | 74 | CC1CCC(C)N1CCS(=O)(=O)NCCc1c(CCOc2ccc(C(=O)O)cc2)c2cc(Cl)ccc2n1C(c1ccccc1)c1ccccc1 (stereo not given) | inhibition in vivo at 15 mg/kg (Rattus norvegicus [5]): 37%; inhibition at 0.11 µM (MC9 [6]): 69%; concentration (Rattus norvegicus [7]): 232 nM; inhibition at 0.11 µM (MC9 [8]): 80%; inhibition at 1 µM (MC9 [4]): -2%
13 | 170 | O=C(O)c1ccc(CCCc2c(CCNS(=O)(=O)Cc3ccccc3CN3CCNCC3)n(C(c3ccccc3)c3ccccc3)c3ccc(Cl)cc23)cc1 | –

From ChEMBL document CHEMBL1140903, “Reactions of functionalized sulfonamides: application to lowering the lipophilicity of cytosolic phospholipase A2alpha inhibitors” (J Med Chem, 2009)
